ChEMBL document CHEMBL2331457, “Synthesis and biological evaluation of 2-(arylethynyl)quinoline derivatives as mGluR5 antagonists for the treatment of neuropathic pain” (Bioorg Med Chem Lett, 2013)
Calls of active or inactive are those of the source. No cut-off for these calls is given here.

Columns and labels:
[1] = target: T1, Metabotropic glutamate receptor 5 (Homo sapiens, UniProt P41594); test: Antagonist activity at human mGluR5 expressed in HEK293 cells assessed as inhibition of L-glutamate-induced calcium mobilization at 1 uM by FDSS6000 assay; assay type: functional, cell-based
Method in brief: (§1)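 HEK cells stably expressing mGluR5, grown in DMEM with 10% FBS, penicillin, streptomycin and puromycin (10 µg/mL) at 37 °C, 5% CO₂. Cells seeded at 40,000/well, incubated 18 h, then loaded with Calcium-5 dye. In the FDSS6000 fluorescence assay, receptor activated with L-glutamate in HBSS in the presence of various concentrations of test compound. Read-out is inhibition of the Ca²⁺ signal.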
Target sequence in this assay (P41594 21-1212 limits assumed): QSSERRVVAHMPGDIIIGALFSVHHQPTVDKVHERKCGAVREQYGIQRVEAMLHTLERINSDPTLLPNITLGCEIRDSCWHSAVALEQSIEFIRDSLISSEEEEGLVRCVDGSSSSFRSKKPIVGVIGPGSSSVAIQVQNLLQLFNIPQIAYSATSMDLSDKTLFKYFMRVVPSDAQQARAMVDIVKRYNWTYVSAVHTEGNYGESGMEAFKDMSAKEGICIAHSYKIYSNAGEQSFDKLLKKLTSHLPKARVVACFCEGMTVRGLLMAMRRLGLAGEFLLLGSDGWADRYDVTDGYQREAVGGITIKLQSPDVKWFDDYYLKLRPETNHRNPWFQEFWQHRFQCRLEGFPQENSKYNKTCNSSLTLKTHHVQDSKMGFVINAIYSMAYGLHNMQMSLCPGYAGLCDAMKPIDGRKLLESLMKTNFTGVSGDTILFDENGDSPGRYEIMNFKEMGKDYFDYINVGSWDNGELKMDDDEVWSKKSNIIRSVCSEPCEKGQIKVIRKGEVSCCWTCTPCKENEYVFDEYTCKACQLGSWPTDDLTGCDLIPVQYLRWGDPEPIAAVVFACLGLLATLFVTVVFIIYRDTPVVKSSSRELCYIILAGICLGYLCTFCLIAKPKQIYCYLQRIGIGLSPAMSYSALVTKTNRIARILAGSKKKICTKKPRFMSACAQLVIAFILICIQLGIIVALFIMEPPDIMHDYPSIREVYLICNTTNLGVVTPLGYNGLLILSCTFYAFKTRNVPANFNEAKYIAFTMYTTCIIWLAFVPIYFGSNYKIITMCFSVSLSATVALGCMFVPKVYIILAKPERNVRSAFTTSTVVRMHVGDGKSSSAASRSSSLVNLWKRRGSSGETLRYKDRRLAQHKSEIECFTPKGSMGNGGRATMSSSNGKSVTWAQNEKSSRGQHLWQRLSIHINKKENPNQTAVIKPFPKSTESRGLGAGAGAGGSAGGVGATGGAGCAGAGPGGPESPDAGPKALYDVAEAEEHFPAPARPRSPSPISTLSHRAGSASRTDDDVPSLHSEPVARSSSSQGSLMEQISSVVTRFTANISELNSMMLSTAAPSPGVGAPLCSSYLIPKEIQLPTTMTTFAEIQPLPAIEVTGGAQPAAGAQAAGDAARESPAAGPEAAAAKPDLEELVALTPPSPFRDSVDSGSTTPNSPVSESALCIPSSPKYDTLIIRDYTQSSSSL

[2] = target: T1, Metabotropic glutamate receptor 5; test: Antagonist activity at human mGluR5 expressed in HEK293 cells assessed as inhibition of L-glutamate-induced calcium mobilization at 10 uM by FDSS6000 assay; assay type: functional, cell-based; method in brief: as §1
Target sequence in this assay (P41594 21-1212 limits assumed): as above

[3] = Metabolic stability in human liver microsomes assessed as compound remaining at 1 uM after 30 mins; assay type: ADME, Microsome; conditions: read-out: Stability
Method in brief: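 Compound at 1 µM incubated with human liver microsomes for 30 min; read-out is percent of parent remaining.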

Rattus norvegicus [4] = test: Antiallodynic activity in rat spinal nerve ligation model of neuropathic pain assessed as reduction of cold allodynia at 100 mg/kg, po after 3 hrs; assay type: functional, organism-based; set-up: dose 100 mg/kg
Method in brief: (§2)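 Rat SNL model: tight ligation of L5 spinal nerve distal to DRG. Mechanical and cold allodynia were tested 1 day before and 14 days after surgery, then given orally, and retested at 1, 3 and 5 h. Mechanical allodynia used the wire-mesh-floor method, cold allodynia was scored as %MPE. Gabapentin was the reference (n = 4), test n = 5. Paired t-test versus pre-dose.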

Rattus norvegicus [5] = test: Antiallodynic activity in rat spinal nerve ligation model of neuropathic pain assessed as reduction of mechanical allodynia at 100 mg/kg, po after 5 hrs; assay type: functional, organism-based; set-up: dose 100 mg/kg; method in brief: as §2
CYP3A4 = CYP3A4 (Homo sapiens, UniProt P08684); test: Inhibition of CYP3A4 (unknown origin) assessed as residual activity at 10 uM; assay type: ADME; conditions: read-out: Activity
Method in brief: (§3)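 CYP2D6, CYP2C9 and CYP3A4 each tested with compound at 10 µM; read-out is percent enzyme activity remaining.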

CYP2C9 = CYP2C9 (Homo sapiens, UniProt P11712); test: Inhibition of CYP2C9 (unknown origin) assessed as residual activity at 10 uM; assay type: ADME; conditions: read-out: Activity; method in brief: as §3
CYP2D6 = CYP2D6 (Homo sapiens, UniProt P10635); test: Inhibition of CYP2D6 (unknown origin) assessed as residual activity at 10 uM; assay type: ADME; conditions: read-out: Activity; method in brief: as §3
[6] = target: T1, Metabotropic glutamate receptor 5; test: Antagonist activity at human mGluR5 expressed in HEK293 cells assessed as inhibition of L-glutamate-induced calcium mobilization by FDSS6000 assay
Target sequence in this assay (P41594 whole entry): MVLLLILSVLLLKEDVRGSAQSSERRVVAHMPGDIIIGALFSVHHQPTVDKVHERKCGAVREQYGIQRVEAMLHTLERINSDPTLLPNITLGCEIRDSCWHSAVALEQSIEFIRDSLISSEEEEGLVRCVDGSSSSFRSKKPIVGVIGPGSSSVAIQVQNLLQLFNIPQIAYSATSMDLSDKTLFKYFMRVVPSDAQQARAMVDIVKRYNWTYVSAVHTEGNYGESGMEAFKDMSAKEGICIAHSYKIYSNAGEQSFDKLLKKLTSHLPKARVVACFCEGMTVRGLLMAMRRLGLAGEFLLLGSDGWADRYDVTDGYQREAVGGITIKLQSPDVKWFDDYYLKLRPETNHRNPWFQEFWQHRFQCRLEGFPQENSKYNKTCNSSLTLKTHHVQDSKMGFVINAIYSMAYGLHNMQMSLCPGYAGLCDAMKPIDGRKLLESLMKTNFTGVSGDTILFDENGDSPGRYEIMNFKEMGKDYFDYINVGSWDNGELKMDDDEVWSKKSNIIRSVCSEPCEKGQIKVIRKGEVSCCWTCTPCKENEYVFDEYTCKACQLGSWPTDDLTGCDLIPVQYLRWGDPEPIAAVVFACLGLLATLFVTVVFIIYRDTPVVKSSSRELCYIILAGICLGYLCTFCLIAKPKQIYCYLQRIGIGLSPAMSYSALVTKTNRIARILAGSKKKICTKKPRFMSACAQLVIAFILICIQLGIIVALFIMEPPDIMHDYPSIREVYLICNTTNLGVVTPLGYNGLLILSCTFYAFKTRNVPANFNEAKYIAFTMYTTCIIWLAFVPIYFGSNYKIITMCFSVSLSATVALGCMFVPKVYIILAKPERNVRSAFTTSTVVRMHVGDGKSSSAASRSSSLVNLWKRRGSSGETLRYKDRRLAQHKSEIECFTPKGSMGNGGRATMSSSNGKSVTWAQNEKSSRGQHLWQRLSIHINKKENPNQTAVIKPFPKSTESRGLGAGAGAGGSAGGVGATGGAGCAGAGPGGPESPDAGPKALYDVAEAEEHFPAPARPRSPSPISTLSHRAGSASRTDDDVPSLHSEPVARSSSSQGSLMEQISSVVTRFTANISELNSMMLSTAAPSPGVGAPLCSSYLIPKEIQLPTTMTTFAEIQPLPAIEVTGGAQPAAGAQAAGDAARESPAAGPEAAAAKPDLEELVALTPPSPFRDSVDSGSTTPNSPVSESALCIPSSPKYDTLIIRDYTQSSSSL

[7] = target: Voltage-gated inwardly rectifying potassium channel KCNH2 (Homo sapiens, UniProt Q12809)
[8] = Oral bioavailability in rat at 10 mg/kg; assay type: ADME, organism-based; conditions: in vivo
Method in brief: (§4)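 Rat plasma pharmacokinetics after a 10 mg/kg dose, intravenous (n = 4) or oral (n = 3); mean parameters reported.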

[9] = Half life in rat at 10 mg/kg, po; assay type: ADME, organism-based; set-up: dose 10 mg/kg, route oral; conditions: in vivo; method in brief: as §4
[10] = Tmax in rat at 10 mg/kg, po; assay type: ADME, organism-based; set-up: dose 10 mg/kg, route oral; conditions: in vivo
Method in brief: (§5)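 Rat plasma pharmacokinetics after a single oral dose of 10 mg/kg. The group size was n = 3 rats, and the reported values are group means.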

[11] = Cmax in rat at 10 mg/kg, po; assay type: ADME, organism-based; set-up: dose 10 mg/kg, route oral; conditions: in vivo; method in brief: as §5
[12] = Apparent volume of distribution at steady state in rat at 10 mg/kg, iv; assay type: ADME, organism-based; set-up: dose 10 mg/kg, route intravenous; conditions: in vivo, read-out: Vdss(app); method in brief: as §4
[13] = Clearance in rat at 10 mg/kg, iv; assay type: ADME, organism-based; set-up: dose 10 mg/kg, route intravenous; conditions: in vivo; method in brief: as §4
[14] = Half life in rat at 10 mg/kg, iv; assay type: ADME, organism-based; set-up: dose 10 mg/kg, route intravenous; conditions: in vivo; method in brief: as §4

Sequence of CYP3A4 (P08684 whole entry): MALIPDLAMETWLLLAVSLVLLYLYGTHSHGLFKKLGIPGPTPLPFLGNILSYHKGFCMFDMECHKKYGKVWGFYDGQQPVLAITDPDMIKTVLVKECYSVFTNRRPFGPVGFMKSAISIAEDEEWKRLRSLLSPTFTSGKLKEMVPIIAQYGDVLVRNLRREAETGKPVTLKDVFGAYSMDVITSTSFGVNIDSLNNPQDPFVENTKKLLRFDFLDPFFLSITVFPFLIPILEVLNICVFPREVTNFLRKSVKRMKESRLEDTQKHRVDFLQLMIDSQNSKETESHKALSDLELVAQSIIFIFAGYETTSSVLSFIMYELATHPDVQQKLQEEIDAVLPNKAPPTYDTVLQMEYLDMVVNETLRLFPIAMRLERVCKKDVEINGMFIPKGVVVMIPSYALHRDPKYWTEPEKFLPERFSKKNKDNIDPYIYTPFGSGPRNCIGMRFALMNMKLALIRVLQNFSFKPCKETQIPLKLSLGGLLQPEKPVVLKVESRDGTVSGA
Sequence of CYP2D6 (P10635 whole entry): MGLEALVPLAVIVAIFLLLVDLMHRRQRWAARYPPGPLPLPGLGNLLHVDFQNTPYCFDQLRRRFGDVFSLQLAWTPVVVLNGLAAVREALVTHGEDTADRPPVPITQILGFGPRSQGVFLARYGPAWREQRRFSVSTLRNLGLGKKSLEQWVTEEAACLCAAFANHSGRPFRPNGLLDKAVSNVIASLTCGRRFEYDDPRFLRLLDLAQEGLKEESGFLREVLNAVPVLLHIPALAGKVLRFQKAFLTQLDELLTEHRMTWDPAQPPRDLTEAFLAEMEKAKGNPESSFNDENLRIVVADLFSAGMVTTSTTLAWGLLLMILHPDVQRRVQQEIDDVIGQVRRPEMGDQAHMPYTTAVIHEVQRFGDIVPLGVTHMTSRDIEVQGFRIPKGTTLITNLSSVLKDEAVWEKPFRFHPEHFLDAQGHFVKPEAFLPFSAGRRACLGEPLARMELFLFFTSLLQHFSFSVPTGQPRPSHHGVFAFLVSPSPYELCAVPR
Sequence of CYP2C9 (P11712 whole entry): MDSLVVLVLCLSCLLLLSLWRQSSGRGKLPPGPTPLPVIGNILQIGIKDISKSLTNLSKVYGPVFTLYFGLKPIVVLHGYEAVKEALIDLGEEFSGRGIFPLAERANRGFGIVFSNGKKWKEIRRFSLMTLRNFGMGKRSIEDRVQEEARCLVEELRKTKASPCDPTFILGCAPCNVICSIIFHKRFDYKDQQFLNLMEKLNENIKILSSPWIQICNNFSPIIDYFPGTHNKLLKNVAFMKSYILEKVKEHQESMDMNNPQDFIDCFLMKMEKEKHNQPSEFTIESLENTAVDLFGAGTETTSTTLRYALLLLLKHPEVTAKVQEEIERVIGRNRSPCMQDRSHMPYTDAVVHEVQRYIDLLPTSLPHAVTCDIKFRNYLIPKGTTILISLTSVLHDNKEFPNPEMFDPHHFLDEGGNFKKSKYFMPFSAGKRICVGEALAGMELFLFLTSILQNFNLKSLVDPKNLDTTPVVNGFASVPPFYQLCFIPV
Sequence of Voltage-gated inwardly rectifying potassium channel KCNH2 (Q12809 whole entry): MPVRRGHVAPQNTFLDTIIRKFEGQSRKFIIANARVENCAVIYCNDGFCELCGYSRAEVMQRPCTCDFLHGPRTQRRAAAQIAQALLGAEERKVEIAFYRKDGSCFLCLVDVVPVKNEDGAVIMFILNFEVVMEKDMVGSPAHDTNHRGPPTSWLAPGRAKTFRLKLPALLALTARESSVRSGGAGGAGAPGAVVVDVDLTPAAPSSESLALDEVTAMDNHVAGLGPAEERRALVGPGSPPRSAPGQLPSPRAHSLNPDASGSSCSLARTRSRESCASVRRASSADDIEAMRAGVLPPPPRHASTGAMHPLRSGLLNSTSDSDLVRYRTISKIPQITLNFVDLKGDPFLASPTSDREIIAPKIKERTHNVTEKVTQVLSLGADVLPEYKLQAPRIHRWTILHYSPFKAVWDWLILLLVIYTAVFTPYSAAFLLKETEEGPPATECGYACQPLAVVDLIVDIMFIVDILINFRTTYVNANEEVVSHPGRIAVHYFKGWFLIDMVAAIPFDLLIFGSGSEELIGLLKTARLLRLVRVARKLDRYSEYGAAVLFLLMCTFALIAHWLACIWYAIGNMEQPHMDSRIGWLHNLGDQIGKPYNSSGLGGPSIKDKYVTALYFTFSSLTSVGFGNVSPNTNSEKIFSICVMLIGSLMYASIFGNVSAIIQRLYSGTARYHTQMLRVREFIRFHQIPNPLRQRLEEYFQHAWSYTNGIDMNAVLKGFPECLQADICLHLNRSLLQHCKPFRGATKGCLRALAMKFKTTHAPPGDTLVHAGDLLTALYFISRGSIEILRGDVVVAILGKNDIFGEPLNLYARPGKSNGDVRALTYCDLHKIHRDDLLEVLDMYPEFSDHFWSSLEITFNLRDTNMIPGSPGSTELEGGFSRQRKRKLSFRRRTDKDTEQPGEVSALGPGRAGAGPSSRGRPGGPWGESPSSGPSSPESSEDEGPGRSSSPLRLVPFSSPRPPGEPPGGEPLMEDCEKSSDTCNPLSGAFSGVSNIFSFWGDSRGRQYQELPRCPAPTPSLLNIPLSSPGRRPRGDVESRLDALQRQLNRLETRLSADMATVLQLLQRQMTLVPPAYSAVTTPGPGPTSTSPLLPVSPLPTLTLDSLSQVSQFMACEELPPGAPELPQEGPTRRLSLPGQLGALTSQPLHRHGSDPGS

| SMILES | inhibition [1] [%] | inhibition [2] [%] | further results |
| --- | --- | --- | --- |
| C(#Cc1ncccn1)c1ccc2ccccc2n1 | 17.1 | 28.6 | – |
| COc1cccc2nc(C#Cc3cccnc3)ccc12 | 67.7 | 67.7 | remaining at 0.5 h, 1 µM [3]: < 1% |
| CCOc1cccc2nc(C#Cc3cccnc3)ccc12 | 47.2 | 66.6 | – |
| FC(F)(F)c1cccnc1C#Cc1ccc2ccccc2n1 | 9.49 | 16.4 | – |
| Brc1cccc2nc(C#Cc3ccccc3)ccc12 | 21.1 | 20.7 | – |
| Oc1cccc2nc(C#Cc3ccccc3)ccc12 | 18 | 24.3 | – |
| Oc1cccc2nc(C#Cc3ccccn3)ccc12 | 17.4 | 22.1 | – |
| NCC1(CC(=O)O)CCCCC1 | – | – | Activity (Rattus norvegicus [4]): Active; Activity (Rattus norvegicus [5]): Active |
| Brc1cccc2nc(C#Cc3ccccn3)ccc12 | 56.7 | 77.5 | activity at 10 µM (CYP3A4): 56%; activity at 10 µM (CYP2C9): 52%; activity at 10 µM (CYP2D6): 78%; remaining at 0.5 h, 1 µM [3]: 98%; IC50 [6]: 0.75 µM; IC50 [7]: 22.7 µM |
| COc1cccc(C#Cc2ccc3ccccc3n2)n1 | 16.6 | 48.6 | – |
| C(#Cc1ccc2ccccc2n1)c1cncnc1 | 13.6 | 22.4 | – |
| FC(F)(F)c1ccnc(C#Cc2ccc3ccccc3n2)c1 | 23.3 | 58 | – |
| N#Cc1cccc(C#Cc2ccc3ccccc3n2)n1 | 33 | 64.8 | – |
| Fc1cccc(C#Cc2ccc3ccccc3n2)n1 | 29.6 | 46.9 | – |
| CC(C)(C)C(=O)Oc1cccc2nc(C#Cc3ccccc3)ccc12 | 24 | 23.8 | – |
| Fc1cccnc1C#Cc1ccc2ccccc2n1 | 31.3 | 55.2 | – |
| COc1cccc2nc(C#Cc3ccccc3)ccc12 | 63.6 | 68 | activity at 10 µM (CYP3A4): 50%; activity at 10 µM (CYP2C9): 55%; activity at 10 µM (CYP2D6): > 99%; remaining at 0.5 h, 1 µM [3]: < 1% |
| FC(F)(F)c1cccc(C#Cc2ccc3ccccc3n2)n1 | 15.8 | 28.7 | – |

| SMILES | inhibition [1] [%] | inhibition [2] [%] | further results |
| --- | --- | --- | --- |
| Cc1cccnc1C#Cc1ccc2ccccc2n1 | 18.9 | 40.1 | – |
| Fc1ccc(C#Cc2ccc3ccccc3n2)nc1 | 33.9 | 63.3 | – |
| Cc1ccc(C#Cc2ccc3ccccc3n2)nc1 | 29 | 66.3 | – |
| FC(F)(F)c1ccc(C#Cc2ccc3ccccc3n2)nc1 | 13 | 50.7 | – |
| C(#Cc1ccc2ccccc2n1)c1ccccc1 | 35.9 | 67.7 | – |
| Fc1cnc(C#Cc2ccc3ccccc3n2)nc1 | 16 | 15.6 | – |
| C(#Cc1ccc2ccccc2n1)c1ccccn1 | 58.8 | 76.7 | Activity (Rattus norvegicus [4]): Active; Activity (Rattus norvegicus [5]): Active; bioavailability [8]: 15.9%; half-life [9]: 58.2 min; Tmax [10]: 10 min; Cmax [11]: 430 ng/mL; Vd [12]: 1.27 L/kg; clearance [13]: 84.9 mL/min/kg; half-life [14]: 48.5 min; activity at 10 µM (CYP3A4): 77%; activity at 10 µM (CYP2C9): > 99%; activity at 10 µM (CYP2D6): 98%; remaining at 0.5 h, 1 µM [3]: 88% |
| C(#Cc1ccc2ccccc2n1)c1cccnc1 | 43.9 | 65.8 | – |
| Oc1cccc2nc(C#Cc3cccnc3)ccc12 | 25.2 | 17.6 | – |
| FC(F)(F)c1ccnc(C#Cc2ccc3ccccc3n2)n1 | 17.3 | 15.9 | – |
| Clc1cccc2nc(C#Cc3ccccn3)ccc12 | 31 | 64.3 | – |
| Brc1cccc2nc(C#Cc3cccnc3)ccc12 | 22 | 40.1 | – |
| Clc1cccc2nc(C#Cc3cccnc3)ccc12 | 11.2 | 28.4 | – |
| Clc1cccc2nc(C#Cc3ccccc3)ccc12 | 11.7 | 8.02 | – |
| CC(C)(C)C(=O)Oc1cccc2nc(C#Cc3cccnc3)ccc12 | 10.6 | 28.5 | – |
| N#Cc1ccnc(C#Cc2ccc3ccccc3n2)c1 | 35.2 | 76.1 | – |
| Cc1ccnc(C#Cc2ccc3ccccc3n2)c1 | 21.9 | 66.5 | – |
| CC(C)(C)C(=O)Oc1cccc2nc(C#Cc3ccccn3)ccc12 | 17.1 | 62.4 | – |
